Results published in ChEMBL document CHEMBL1125259, “Lipophilic glycosyl phosphotriester derivatives of AZT: synthesis, NMR transmembrane transport study, and antiviral activity” (1991).

How the values were obtained:
[1] = target: Human immunodeficiency virus type 1 reverse transcriptase (Human immunodeficiency virus 1) (UniProt Q72547); assay: Compound ability to inhibit the production of HIV reverse transcriptase (RT) in culture supernatant of monocytic U937 on at 11 days at a concentration 0.2 uM; format: functional
In short: (§1)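 HIV-1-infected monocytic U937 cultures were kept up to 14 days with compound. Supernatant RT activity was measured as for CEM-C113, as [³H] cpm/50 µL. % inhibition = 100 − 100 × (cpm of treated samples / cpm of control virus).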

[2] = target: Human immunodeficiency virus type 1 reverse transcriptase (Human immunodeficiency virus 1) (UniProt Q72547); assay: Compound ability to inhibit the production of HIV reverse transcriptase (RT) in culture supernatant of monocytic U937 on at 14 days at a concentration 0.2 uM; format: functional; in short: as §1
[3] = target: Human immunodeficiency virus type 1 reverse transcriptase (Human immunodeficiency virus 1) (UniProt Q72547); assay: Compound ability to inhibit the production of HIV reverse transcriptase (RT) in culture supernatant of CEM-CL13 on at 15 days at a concentration 1 uM; format: functional
In short: (§2)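 CEM-C113 cells in RPMI 1640 with 5% heat-inactivated FCS and polybrene (2 µg/mL) were plated at 1×10^5 cells/mL with compound in PBS, in triplicate, and infected with HIV-1 LAV-Bru. From day 7, every 3–4 days, fresh medium with or without drug was added and 50 µL supernatant was taken for RT microassay. The RT microassay used poly(rA)-oligo(dT) and (methyl-³H)dTTP for 1 h at 37 °C, with TCA precipitation, read as cpm/50 µL.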

[4] = target: Human immunodeficiency virus type 1 reverse transcriptase (Human immunodeficiency virus 1) (UniProt Q72547); assay: Compound ability to inhibit the production of HIV reverse transcriptase (RT) in culture supernatant of CEM-CL13 on at 22 days at a concentration 1 uM; format: functional; in short: as §2
[5] = target: Human immunodeficiency virus type 1 reverse transcriptase (Human immunodeficiency virus 1) (UniProt Q72547); assay: Compound ability to inhibit the production of HIV reverse transcriptase (RT) in culture supernatant of monocytic U937 on at 7 days at a concentration 5 uM; format: functional; in short: as §1
[6] = target: Human immunodeficiency virus type 1 reverse transcriptase (Human immunodeficiency virus 1) (UniProt Q72547); assay: Compound ability to inhibit the production of HIV reverse transcriptase (RT) in preinfected PBL (peripheral blood lymphocytes) at 21 days at a concentration 1 uM; format: functional
In short: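 PBL were infected with HIV-1 for 1 h at 37 °C, washed twice, and resuspended in complete medium with 10% interleukin-2 and anti-human α-interferon (1000 units/mL). Cells were plated at 1×10^6 cells/well with or without compound. At each time point, 50 µL supernatant was taken for RT assay ([³H]dTTP incorporation, cpm).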

[7] = target: Human immunodeficiency virus type 1 reverse transcriptase (Human immunodeficiency virus 1) (UniProt Q72547); assay: Compound ability to inhibit the production of HIV reverse transcriptase (RT) in culture supernatant of monocytic U937 on at 11 days at a concentration 5 uM; format: functional; in short: as §1
[8] = target: Human immunodeficiency virus type 1 reverse transcriptase (Human immunodeficiency virus 1) (UniProt Q72547); assay: Percent inhibition measured as the production of HIV reverse transcriptase (RT) in culture supernatant of monocytic U937 on at 11 days at a concentration 5 uM; format: functional
In short: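 U937 cells in RPMI 1640 with 5% heat-inactivated FCS, penicillin, streptomycin and polybrene (2 μg/mL), 37 °C, 5% CO2. Infected with HIV-1 LAV-Bru; compounds diluted in PBS. 50 μL supernatant aliquots were assayed for RT: 1 h, 37 °C, pH 7.8, Mg2+, poly(rA)-oligo(dT), [3H]dTTP, TCA-pyrophosphate stop, filter counting. % inhibition = 100 − 100 × (treated cpm / virus-control cpm).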

[9] = target: Human immunodeficiency virus type 1 reverse transcriptase (Human immunodeficiency virus 1) (UniProt Q72547); details: at 25 µM
[10] = target: Human immunodeficiency virus type 1 reverse transcriptase (Human immunodeficiency virus 1) (UniProt Q72547); details: at 25 µM; remark: listed apart in the source
[11] = target: Human immunodeficiency virus type 1 reverse transcriptase (Human immunodeficiency virus 1) (UniProt Q72547); assay: Compounds were evaluated for anti-RT activity by MTT dose and %protection was reported at 7 days of culture
In short: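 HIV-1 was preincubated with compound at 25 µM for 60 min at 37 °C, pelleted, and added to CEM-C113 cells (1×10^5 cells/mL) for 60 min at 37 °C. Medium was then replaced without compound. At days 7 and 9, viability was read by MTT assay on 100 µL of cell suspension.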

SMILES	Activity (c.p.m. 50ul-1) [1]	Activity (c.p.m. 50ul-1) [2]	Activity (c.p.m. 50ul-1) [3]	Activity (c.p.m. 50ul-1) [4]	Activity (c.p.m. 50ul-1) [5]	Activity (c.p.m. 50ul-1) [6]	Activity (c.p.m. 50ul-1) [7]	inhibition [8]	inhibition [9]	inhibition [10]	Protection [11]
CCCCCCCCCCCCCCCCOP(=O)(OCCO[C@H]1O[C@H](CO)[C@@H](O)[C@H](O)[C@@H]1O)OCC1OC(n2cc(C)c(=O)[nH]c2=O)CC1N=[N+]=[N-] (some centres not stated)	131000	30000	5500	48000							
Cc1cn([C@H]2C[C@H](N=[N+]=[N-])[C@@H](CO)O2)c(=O)[nH]c1=O [ZIDOVUDINE]	152000	60000	600	1700	35000	44400	118000	18%	0%	96%	
Cc1cn([C@H]2C[C@H](N=[N+]=[N-])[C@@H](COP(=O)(O)OC[C@H]3OC(O)[C@H](O)[C@@H](O)[C@@H]3O)O2)c(=O)[nH]c1=O (some centres not stated)					142000	16100	211000	0%	0%	73%	36%
CCCCCCCCCCCCCCCCOP(=O)(OC[C@H]1OC(O)[C@H](O)[C@@H](O)[C@@H]1O)OC[C@H]1OC(n2cc(C)c(=O)[nH]c2=O)C[C@@H]1N=[N+]=[N-] (some centres not stated)	178000	16000	750	33000		71100					
Cc1cn([C@H]2C[C@H](N=[N+]=[N-])[C@@H](COP(=O)(O)OCCO[C@H]3O[C@H](CO)[C@@H](O)[C@H](O)[C@@H]3O)O2)c(=O)[nH]c1=O					200000	21300	192000	0%	41%	77%	
CCCCCCCCCCCCCCCCOP(=O)(OC[C@H]1OC(O)[C@@H](O)[C@@H](O)[C@@H]1O)OC[C@H]1OC(n2cc(C)c(=O)[nH]c2=O)C[C@@H]1N=[N+]=[N-] (some centres not stated)	227000	27000	500	3900							
Cc1cn([C@H]2C[C@H](N=[N+]=[N-])[C@@H](COP(=O)(O)OC[C@H]3OC(O)[C@@H](O)[C@@H](O)[C@@H]3O)O2)c(=O)[nH]c1=O (some centres not stated)					133000	33100	193000	0%	0%	86%	
